Test results: ChEMBL document CHEMBL2016520, “Design, synthesis, molecular docking and biological evaluation of new dithiocarbamates substituted benzimidazole and chalcones as possible chemotherapeutic agents” (Bioorg Med Chem Lett, 2012)

Each compound was assayed on Cicer arietinum (assay: Antimitotic activity against chick pea seeds assessed as inhibition of germinating root growth after 7 days). Conditions: 168 h.
Type: functional, organism-based
How it was run: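 Seeds germinated in Petri dishes on filter paper for 7 days, with the paper moistened every 24 h with drug solution. One dish held DMSO as control and one held cisplatin as the standard. Radicle length was measured in cm on day 7, and percent growth inhibition was calculated against the mean of the DMSO-treated control.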

Compound	IC50 [nM]
S=C(SCc1nc2ccccc2[nH]1)N1CCOCC1	1890
CN(C)C(=S)SC(CC(=O)c1ccccc1)c1ccccc1 (stereo not drawn)	2430
CCCCNC(=S)SCc1nc2ccccc2[nH]1	2110
CCN(CC)C(=S)SC(CC(=O)c1ccccc1)c1ccccc1 (stereo not drawn)	1840
O=C(CC(SC(=S)Nc1nc2ccccc2s1)c1ccccc1)c1ccccc1 (stereo not drawn)	1520
CCN(CC)C(=S)SCc1nc2ccccc2[nH]1	1860
O=C(CC(SC(=S)N1CCOCC1)c1ccccc1)c1ccccc1 (stereo not drawn)	1650
S=C(SCc1nc2ccccc2[nH]1)N1CCCCC1	1660
CCCNC(=S)SCc1nc2ccccc2[nH]1	2290
O=C(CC(SC(=S)N1CCCC1)c1ccccc1)c1ccccc1 (stereo not drawn)	1670
CN(C)C(=S)SCc1nc2ccccc2[nH]1	2120
O=C(CC(SC(=S)N1CCCCC1)c1ccccc1)c1ccccc1 (stereo not drawn)	1850
S=C(SCc1nc2ccccc2[nH]1)N1CCCC1	1800
